Measurements published in ChEMBL document CHEMBL3779809, “Bioactive Enmein-Type ent-Kaurane Diterpenoids from Isodon phyllostachys” (J Nat Prod, 2016).

System: not listed separately
Test: Cytotoxicity against human SMMC7721 cells assessed as cell viability after 48 hrs by MTS assay
Type: functional, cell-based
Conditions: SMMC-7721, 48 h
How it was run: (§1)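 Cells grown in RPMI-1640 or DMEM with 10% FBS at 37 °C, 5% CO2. Seeded, incubated 12 h, then exposed to a range of concentrations in triplicate for 48 h. Viability read by MTS reduction to formazan. IC50 calculated by Reed and Muench method; cis-platin positive control.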

SMILES | IC50 [µM]
C=C1C(=O)[C@]23C[C@@H]1C[C@@H](O)[C@H]2C12CO[C@@H]4OC[C@](C)(CC[C@@H]1OC3=O)[C@@H]42 (stereo not given in full) | 12.5
C=C1C(=O)[C@]23C[C@@H]1CC[C@H]2[C@@]12CO[C@@H](O)[C@@H]1C(C)(C)CC[C@@H]2OC3=O | 3.3
C=C1C(=O)[C@]23C[C@@H]1CC[C@H]2C12CO[C@@H](O)[C@@H]1C(C)(C)[C@@H](O)C[C@@H]2OC3=O (stereo not given in full) | 9.8
C=C1C(=O)[C@]23C[C@@H]1C[C@@H](O)[C@H]2[C@@]12CO[C@@H](O)[C@@H]1C(C)(C)CC[C@@H]2OC3=O | 11.4
C=C1C(=O)[C@]23C[C@@H]1CC[C@H]2C12C(O)O[C@@H](OC)[C@@H]1C(C)(C)CC[C@@H]2OC3=O (stereo not given in full) | 4.2

System: SW480
Test: Cytotoxicity against human SW480 cells assessed as cell viability after 48 hrs by MTS assay
Type: functional, cell-based
Conditions: SW480, 48 h
How it was run: as §1

SMILES | IC50 [µM]
C=C1C(=O)[C@]23C[C@@H]1C[C@@H](O)[C@H]2C12CO[C@@H]4OC[C@](C)(CC[C@@H]1OC3=O)[C@@H]42 (stereo not given in full) | > 40
C=C1C(=O)[C@]23C[C@@H]1CC[C@H]2[C@@]12CO[C@@H](O)[C@@H]1C(C)(C)CC[C@@H]2OC3=O | 1.7
C=C1C(=O)[C@]23C[C@@H]1CC[C@H]2C12CO[C@@H](O)[C@@H]1C(C)(C)[C@@H](O)C[C@@H]2OC3=O (stereo not given in full) | 5.5
C=C1C(=O)[C@]23C[C@@H]1C[C@@H](O)[C@H]2[C@@]12CO[C@@H](O)[C@@H]1C(C)(C)CC[C@@H]2OC3=O | 10.9
C=C1C(=O)[C@]23C[C@@H]1CC[C@H]2C12C(O)O[C@@H](OC)[C@@H]1C(C)(C)CC[C@@H]2OC3=O (stereo not given in full) | 3.2

System: RAW264.7
Test: Inhibition of LPS-induced NO production in mouse RAW264.7 cells at 25 uM preincubated with compound followed by LPS challenge measured after 18 hrs by Griess method
Type: functional, cell-based
Conditions: not given
How it was run: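 RAW264.7 macrophages seeded at 2 × 10^5 cells/well and treated with serial compound dilutions (maximum 25 μM), then stimulated with LPS 1 μg/mL for 18 h. Supernatant nitrite measured with Griess reagents, absorbance 550 nm. MG-132 positive control. Viability checked in parallel by MTT to exclude cytotoxic interference.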

SMILES | IC50 [µM]
C=C1C(=O)[C@]23C[C@@H]1C[C@@H](O)[C@H]2C12CO[C@@H]4OC[C@](C)(CC[C@@H]1OC3=O)[C@@H]42 (stereo not given in full) | 3.51
C=C1C(=O)[C@]23C[C@@H]1CC[C@H]2[C@@]12CO[C@@H](O)[C@@H]1C(C)(C)CC[C@@H]2OC3=O | 0.74
C=C1C(=O)[C@]23C[C@@H]1CC[C@H]2C12CO[C@@H](O)[C@@H]1C(C)(C)[C@@H](O)C[C@@H]2OC3=O (stereo not given in full) | 3.53
C=C1C(=O)[C@]23C[C@@H]1C[C@@H](O)[C@H]2[C@@]12CO[C@@H](O)[C@@H]1C(C)(C)CC[C@@H]2OC3=O | 3.56
C=C1C(=O)[C@]23C[C@@H]1CC[C@H]2C12C(O)O[C@@H](OC)[C@@H]1C(C)(C)CC[C@@H]2OC3=O (stereo not given in full) | 1.47

System: not listed separately
Test: Cytotoxicity against human HL60 cells assessed as cell viability after 48 hrs by MTS assay
Type: functional, cell-based
Conditions: HL-60, 48 h
How it was run: as §1

SMILES | IC50 [µM]
C=C1C(=O)[C@]23C[C@@H]1C[C@@H](O)[C@H]2C12CO[C@@H]4OC[C@](C)(CC[C@@H]1OC3=O)[C@@H]42 (stereo not given in full) | 14.3
C=C1C(=O)[C@]23C[C@@H]1CC[C@H]2[C@@]12CO[C@@H](O)[C@@H]1C(C)(C)CC[C@@H]2OC3=O | 2.1
C=C1C(=O)[C@]23C[C@@H]1CC[C@H]2C12CO[C@@H](O)[C@@H]1C(C)(C)[C@@H](O)C[C@@H]2OC3=O (stereo not given in full) | 9.2
C=C1C(=O)[C@]23C[C@@H]1C[C@@H](O)[C@H]2[C@@]12CO[C@@H](O)[C@@H]1C(C)(C)CC[C@@H]2OC3=O | 10.3
C=C1C(=O)[C@]23C[C@@H]1CC[C@H]2C12C(O)O[C@@H](OC)[C@@H]1C(C)(C)CC[C@@H]2OC3=O (stereo not given in full) | 3

System: not listed separately
Test: Cytotoxicity against human HL60 cells assessed growth inhibition at 40 uM after 48 hrs by MTS assay relative to control
Type: functional
Conditions: HL-60, 48 h, read-out: GI
How it was run: (§2)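 Cultured in RPMI-1640 or DMEM with 10% FBS at 37 °C under 5% CO2. Cells seeded, given 12 h at 37 °C, then treated with compound at 40 μM for 48 h. Growth inhibition measured by MTS assay (formazan colorimetry).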

SMILES | inhibition of growth at 40 µM [%]
C=C1C(=O)[C@]23C[C@@H]1C[C@@H](O)[C@H]2C12CO[C@@H]4OC[C@](C)(CC[C@@H]1OC3=O)[C@@H]42 (stereo not given in full) | > 50
C=C1C(=O)[C@]23C[C@@H]1CC[C@H]2[C@@]12CO[C@@H](O)[C@@H]1C(C)(C)CC[C@@H]2OC3=O | > 50
C=C1C(=O)[C@]23C[C@@H]1CC[C@H]2C12CO[C@@H](O)[C@@H]1C(C)(C)[C@@H](O)C[C@@H]2OC3=O (stereo not given in full) | > 50
C=C1C(=O)[C@]23C[C@@H]1C[C@@H](O)[C@H]2[C@@]12CO[C@@H](O)[C@@H]1C(C)(C)CC[C@@H]2OC3=O | > 50
C=C1C(=O)[C@]23C[C@@H]1CC[C@H]2C12C(O)O[C@@H](OC)[C@@H]1C(C)(C)CC[C@@H]2OC3=O (stereo not given in full) | > 50

System: A549
Test: Cytotoxicity against human A549 cells assessed as cell viability after 48 hrs by MTS assay
Type: functional, cell-based
Conditions: A549, 48 h
How it was run: as §1

SMILES | IC50 [µM]
C=C1C(=O)[C@]23C[C@@H]1C[C@@H](O)[C@H]2C12CO[C@@H]4OC[C@](C)(CC[C@@H]1OC3=O)[C@@H]42 (stereo not given in full) | 10.2
C=C1C(=O)[C@]23C[C@@H]1CC[C@H]2[C@@]12CO[C@@H](O)[C@@H]1C(C)(C)CC[C@@H]2OC3=O | 2.1
C=C1C(=O)[C@]23C[C@@H]1CC[C@H]2C12CO[C@@H](O)[C@@H]1C(C)(C)[C@@H](O)C[C@@H]2OC3=O (stereo not given in full) | 13.3
C=C1C(=O)[C@]23C[C@@H]1C[C@@H](O)[C@H]2[C@@]12CO[C@@H](O)[C@@H]1C(C)(C)CC[C@@H]2OC3=O | 14.3
C=C1C(=O)[C@]23C[C@@H]1CC[C@H]2C12C(O)O[C@@H](OC)[C@@H]1C(C)(C)CC[C@@H]2OC3=O (stereo not given in full) | 3.9

System: MCF7
Test: Cytotoxicity against human MCF7 cells assessed as cell viability after 48 hrs by MTS assay
Type: functional, cell-based
Conditions: MCF7, 48 h
How it was run: as §1

SMILES | IC50 [µM]
C=C1C(=O)[C@]23C[C@@H]1C[C@@H](O)[C@H]2C12CO[C@@H]4OC[C@](C)(CC[C@@H]1OC3=O)[C@@H]42 (stereo not given in full) | 13.7
C=C1C(=O)[C@]23C[C@@H]1CC[C@H]2[C@@]12CO[C@@H](O)[C@@H]1C(C)(C)CC[C@@H]2OC3=O | 3.4
C=C1C(=O)[C@]23C[C@@H]1CC[C@H]2C12CO[C@@H](O)[C@@H]1C(C)(C)[C@@H](O)C[C@@H]2OC3=O (stereo not given in full) | 15.7
C=C1C(=O)[C@]23C[C@@H]1C[C@@H](O)[C@H]2[C@@]12CO[C@@H](O)[C@@H]1C(C)(C)CC[C@@H]2OC3=O | 14
C=C1C(=O)[C@]23C[C@@H]1CC[C@H]2C12C(O)O[C@@H](OC)[C@@H]1C(C)(C)CC[C@@H]2OC3=O (stereo not given in full) | 2.4

System: not listed separately
Test: Cytotoxicity against human SMMC7721 cells assessed growth inhibition at 40 uM after 48 hrs by MTS assay relative to control
Type: functional
Conditions: SMMC-7721, 48 h, read-out: GI
How it was run: as §2

SMILES | inhibition of growth at 40 µM [%]
C=C1C(=O)[C@]23C[C@@H]1C[C@@H](O)[C@H]2C12CO[C@@H]4OC[C@](C)(CC[C@@H]1OC3=O)[C@@H]42 (stereo not given in full) | > 50
C=C1C(=O)[C@]23C[C@@H]1CC[C@H]2[C@@]12CO[C@@H](O)[C@@H]1C(C)(C)CC[C@@H]2OC3=O | > 50
C=C1C(=O)[C@]23C[C@@H]1CC[C@H]2C12CO[C@@H](O)[C@@H]1C(C)(C)[C@@H](O)C[C@@H]2OC3=O (stereo not given in full) | > 50
C=C1C(=O)[C@]23C[C@@H]1C[C@@H](O)[C@H]2[C@@]12CO[C@@H](O)[C@@H]1C(C)(C)CC[C@@H]2OC3=O | > 50
C=C1C(=O)[C@]23C[C@@H]1CC[C@H]2C12C(O)O[C@@H](OC)[C@@H]1C(C)(C)CC[C@@H]2OC3=O (stereo not given in full) | > 50

System: A549
Test: Cytotoxicity against human A549 cells assessed growth inhibition at 40 uM after 48 hrs by MTS assay relative to control
Type: functional
Conditions: A549, 48 h, read-out: GI
How it was run: as §2

SMILES | inhibition of growth at 40 µM [%]
C=C1C(=O)[C@]23C[C@@H]1C[C@@H](O)[C@H]2C12CO[C@@H]4OC[C@](C)(CC[C@@H]1OC3=O)[C@@H]42 (stereo not given in full) | > 50
C=C1C(=O)[C@]23C[C@@H]1CC[C@H]2[C@@]12CO[C@@H](O)[C@@H]1C(C)(C)CC[C@@H]2OC3=O | > 50
C=C1C(=O)[C@]23C[C@@H]1CC[C@H]2C12CO[C@@H](O)[C@@H]1C(C)(C)[C@@H](O)C[C@@H]2OC3=O (stereo not given in full) | > 50
C=C1C(=O)[C@]23C[C@@H]1C[C@@H](O)[C@H]2[C@@]12CO[C@@H](O)[C@@H]1C(C)(C)CC[C@@H]2OC3=O | > 50
C=C1C(=O)[C@]23C[C@@H]1CC[C@H]2C12C(O)O[C@@H](OC)[C@@H]1C(C)(C)CC[C@@H]2OC3=O (stereo not given in full) | > 50
